Results from PMC9217999 (Targeted Oncology, 2022).
Entries after “also recorded” stand apart in the source; their conditions may differ.

Assay: Safety and tolerability in iMATRIX-cobi Phase I/II study
Format: in vivo, human
Method in brief: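 Patients aged 6 months to <30 years with relapsed/refractory solid tumors with MAPK pathway involvement. Oral test compound (20-mg tablet or suspension, with/without food) on Days 1–21 of 28-day cycles. Cumulative weekly weight-based dose rounded to 20 mg, capped at 60 mg/day. Rolling 6 escalation in cohorts of 3–6. Eye exams including OCT at baseline, cycle 1 Days 8/15, and each later cycle Day 1. All dosed patients evaluated.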

[1] = Dose escalation tablet (n = 18)

O=C(c1ccc(F)c(F)c1Nc1ccc(I)cc1F)N1CC(O)([C@@H]2CCCCN2)C1 [cobimetinib]
Treatment-related AE: Encephalopathy, G3 [1]: 1 (6) n (%)
Treatment-related AE: Encephalopathy, G4 [1]: 0 n (%)
Treatment-related AE: Erythema, G1 [1]: 2 (11) n (%)
Treatment-related AE: Erythema, G2 [1]: 0 n (%)
Treatment-related AE: Erythema, G3 [1]: 0 n (%)
Treatment-related AE: Erythema, G4 [1]: 0 n (%)
Treatment-related AE: Fatigue, G1 [1]: 2 (11) n (%)
Treatment-related AE: Fatigue, G2 [1]: 0 n (%)
Treatment-related AE: Fatigue, G3 [1]: 0 n (%)
Treatment-related AE: Fatigue, G4 [1]: 0 n (%)
Treatment-related AE: Headache, G1 [1]: 1 (6) n (%)
Treatment-related AE: Headache, G2 [1]: 0 n (%)
Treatment-related AE: Headache, G3 [1]: 1 (6) n (%)
Treatment-related AE: Headache, G4 [1]: 0 n (%)
Treatment-related AE: Nausea, G1 [1]: 3 (17) n (%)
Treatment-related AE: Nausea, G2 [1]: 0 n (%)
Treatment-related AE: Nausea, G3 [1]: 0 n (%)
Treatment-related AE: Nausea, G4 [1]: 0 n (%)
Treatment-related AE: Paronychia, G1 [1]: 0 n (%)
Treatment-related AE: Paronychia, G2 [1]: 0 n (%)
Treatment-related AE: Paronychia, G3 [1]: 0 n (%)
Treatment-related AE: Paronychia, G4 [1]: 0 n (%)
Treatment-related AE: Rash, G1 [1]: 3 (17) n (%)
Treatment-related AE: Rash, G2 [1]: 0 n (%)
Treatment-related AE: Rash, G3 [1]: 0 n (%)
Treatment-related AE: Rash, G4 [1]: 0 n (%)
Treatment-related AE: Transaminases increased, G1 [1]: 0 n (%)
Treatment-related AE: Transaminases increased, G2 [1]: 0 n (%)
Treatment-related AE: Transaminases increased, G3 [1]: 0 n (%)
Treatment-related AE: Transaminases increased, G4 [1]: 0 n (%)
Treatment-related AE: Vomiting, G1 [1]: 1 (6) n (%)
Treatment-related AE: Vomiting, G2 [1]: 2 (11) n (%)
Treatment-related AE: Vomiting, G3 [1]: 0 n (%)
Treatment-related AE: Vomiting, G4 [1]: 0 n (%)
Treatment-related AE: Weight increased, G1 [1]: 0 n (%)
Treatment-related AE: Weight increased, G2 [1]: 0 n (%)
Treatment-related AE: Weight increased, G3 [1]: 1 (6) n (%)
Treatment-related AE: Weight increased, G4 [1]: 0 n (%)
Any treatment-related AE, G1 (Dose expansion (n = 12)): 3 (25) n (%)
Any treatment-related AE, G2 (Dose expansion (n = 12)): 3 (25) n (%)
Any treatment-related AE, G3 (Dose expansion (n = 12)): 3 (25) n (%)
Any treatment-related AE, G4 (Dose expansion (n = 12)): 2 (17) n (%)
Treatment-related AE: ALT increased, G1 (Dose expansion (n = 12)): 1 (8) n (%)
Treatment-related AE: ALT increased, G2 (Dose expansion (n = 12)): 0 n (%)
Treatment-related AE: ALT increased, G3 (Dose expansion (n = 12)): 0 n (%)
Treatment-related AE: ALT increased, G4 (Dose expansion (n = 12)): 0 n (%)
Treatment-related AE: AST increased, G1 (Dose expansion (n = 12)): 1 (8) n (%)
Treatment-related AE: AST increased, G2 (Dose expansion (n = 12)): 0 n (%)
Treatment-related AE: AST increased, G3 (Dose expansion (n = 12)): 1 (8) n (%)
Treatment-related AE: AST increased, G4 (Dose expansion (n = 12)): 0 n (%)
Treatment-related AE: Abdominal pain, G1 (Dose expansion (n = 12)): 3 (25) n (%)
Treatment-related AE: Abdominal pain, G2 (Dose expansion (n = 12)): 0 n (%)
Treatment-related AE: Abdominal pain, G3 (Dose expansion (n = 12)): 0 n (%)
Treatment-related AE: Abdominal pain, G4 (Dose expansion (n = 12)): 0 n (%)
Treatment-related AE: Anemia, G1 (Dose expansion (n = 12)): 1 (8) n (%)
Treatment-related AE: Anemia, G2 (Dose expansion (n = 12)): 0 n (%)
Treatment-related AE: Anemia, G3 (Dose expansion (n = 12)): 1 (8) n (%)
Treatment-related AE: Anemia, G4 (Dose expansion (n = 12)): 0 n (%)
Treatment-related AE: Asthenia, G1 (Dose expansion (n = 12)): 0 n (%)
Treatment-related AE: Asthenia, G2 (Dose expansion (n = 12)): 0 n (%)
Treatment-related AE: Asthenia, G3 (Dose expansion (n = 12)): 1 (8) n (%)
Treatment-related AE: Asthenia, G4 (Dose expansion (n = 12)): 0 n (%)
Treatment-related AE: Blood CPK increased, G1 (Dose expansion (n = 12)): 0 n (%)
Treatment-related AE: Blood CPK increased, G2 (Dose expansion (n = 12)): 0 n (%)
Treatment-related AE: Blood CPK increased, G3 (Dose expansion (n = 12)): 1 (8) n (%)
Treatment-related AE: Blood CPK increased, G4 (Dose expansion (n = 12)): 1 (8) n (%)
Treatment-related AE: Chorioretinopathy, G1 (Dose expansion (n = 12)): 0 n (%)
Treatment-related AE: Chorioretinopathy, G2 (Dose expansion (n = 12)): 0 n (%)
Treatment-related AE: Chorioretinopathy, G3 (Dose expansion (n = 12)): 0 n (%)
Treatment-related AE: Chorioretinopathy, G4 (Dose expansion (n = 12)): 0 n (%)
Treatment-related AE: Constipation, G1 (Dose expansion (n = 12)): 0 n (%)
Treatment-related AE: Constipation, G2 (Dose expansion (n = 12)): 0 n (%)
Treatment-related AE: Constipation, G3 (Dose expansion (n = 12)): 0 n (%)
Treatment-related AE: Constipation, G4 (Dose expansion (n = 12)): 0 n (%)
Treatment-related AE: Decreased appetite, G1 (Dose expansion (n = 12)): 1 (8) n (%)
Treatment-related AE: Decreased appetite, G2 (Dose expansion (n = 12)): 0 n (%)
Treatment-related AE: Decreased appetite, G3 (Dose expansion (n = 12)): 0 n (%)
Treatment-related AE: Decreased appetite, G4 (Dose expansion (n = 12)): 0 n (%)
Treatment-related AE: Dermatitis acneiform, G1 (Dose expansion (n = 12)): 1 (8) n (%)
Treatment-related AE: Dermatitis acneiform, G2 (Dose expansion (n = 12)): 0 n (%)
Treatment-related AE: Dermatitis acneiform, G3 (Dose expansion (n = 12)): 0 n (%)
Treatment-related AE: Dermatitis acneiform, G4 (Dose expansion (n = 12)): 0 n (%)
Treatment-related AE: Diarrhea, G1 (Dose expansion (n = 12)): 4 (33) n (%)
Treatment-related AE: Diarrhea, G2 (Dose expansion (n = 12)): 0 n (%)
Treatment-related AE: Diarrhea, G3 (Dose expansion (n = 12)): 0 n (%)
Treatment-related AE: Diarrhea, G4 (Dose expansion (n = 12)): 0 n (%)
Treatment-related AE: Dry skin, G1 (Dose expansion (n = 12)): 1 (8) n (%)
Treatment-related AE: Dry skin, G2 (Dose expansion (n = 12)): 0 n (%)
Treatment-related AE: Dry skin, G3 (Dose expansion (n = 12)): 0 n (%)
Treatment-related AE: Dry skin, G4 (Dose expansion (n = 12)): 0 n (%)
Treatment-related AE: Encephalopathy, G1 (Dose expansion (n = 12)): 0 n (%)
Treatment-related AE: Encephalopathy, G2 (Dose expansion (n = 12)): 0 n (%)
Treatment-related AE: Encephalopathy, G3 (Dose expansion (n = 12)): 0 n (%)
Treatment-related AE: Encephalopathy, G4 (Dose expansion (n = 12)): 1 (8) n (%)
Treatment-related AE: Erythema, G1 (Dose expansion (n = 12)): 0 n (%)
Treatment-related AE: Erythema, G2 (Dose expansion (n = 12)): 0 n (%)
Treatment-related AE: Erythema, G3 (Dose expansion (n = 12)): 0 n (%)
Treatment-related AE: Erythema, G4 (Dose expansion (n = 12)): 0 n (%)
Treatment-related AE: Fatigue, G1 (Dose expansion (n = 12)): 2 (17) n (%)
Treatment-related AE: Fatigue, G2 (Dose expansion (n = 12)): 0 n (%)
Treatment-related AE: Fatigue, G3 (Dose expansion (n = 12)): 0 n (%)
Treatment-related AE: Fatigue, G4 (Dose expansion (n = 12)): 0 n (%)
Treatment-related AE: Headache, G1 (Dose expansion (n = 12)): 1 (8) n (%)
Treatment-related AE: Headache, G2 (Dose expansion (n = 12)): 0 n (%)
Treatment-related AE: Headache, G3 (Dose expansion (n = 12)): 0 n (%)
Treatment-related AE: Headache, G4 (Dose expansion (n = 12)): 0 n (%)
Treatment-related AE: Nausea, G1 (Dose expansion (n = 12)): 1 (8) n (%)
Treatment-related AE: Nausea, G2 (Dose expansion (n = 12)): 0 n (%)
Treatment-related AE: Nausea, G3 (Dose expansion (n = 12)): 0 n (%)
Treatment-related AE: Nausea, G4 (Dose expansion (n = 12)): 0 n (%)
Treatment-related AE: Paronychia, G1 (Dose expansion (n = 12)): 0 n (%)
Treatment-related AE: Paronychia, G2 (Dose expansion (n = 12)): 0 n (%)
Treatment-related AE: Paronychia, G3 (Dose expansion (n = 12)): 0 n (%)
Treatment-related AE: Paronychia, G4 (Dose expansion (n = 12)): 0 n (%)
Treatment-related AE: Rash, G1 (Dose expansion (n = 12)): 0 n (%)
Treatment-related AE: Rash, G2 (Dose expansion (n = 12)): 1 (8) n (%)
Treatment-related AE: Rash, G3 (Dose expansion (n = 12)): 0 n (%)
Treatment-related AE: Rash, G4 (Dose expansion (n = 12)): 0 n (%)
Treatment-related AE: Transaminases increased, G1 (Dose expansion (n = 12)): 0 n (%)
Treatment-related AE: Transaminases increased, G2 (Dose expansion (n = 12)): 0 n (%)
Treatment-related AE: Transaminases increased, G3 (Dose expansion (n = 12)): 0 n (%)
Treatment-related AE: Transaminases increased, G4 (Dose expansion (n = 12)): 0 n (%)
Treatment-related AE: Vomiting, G1 (Dose expansion (n = 12)): 4 (33) n (%)
Treatment-related AE: Vomiting, G2 (Dose expansion (n = 12)): 0 n (%)
Treatment-related AE: Vomiting, G3 (Dose expansion (n = 12)): 0 n (%)
Treatment-related AE: Vomiting, G4 (Dose expansion (n = 12)): 0 n (%)
Treatment-related AE: Weight increased, G1 (Dose expansion (n = 12)): 0 n (%)
Treatment-related AE: Weight increased, G2 (Dose expansion (n = 12)): 0 n (%)
Treatment-related AE: Weight increased, G3 (Dose expansion (n = 12)): 1 (8) n (%)
Treatment-related AE: Weight increased, G4 (Dose expansion (n = 12)): 0 n (%)
AESI aspartate aminotransferase increased (dose escalation suspension): 12%
AESI epistaxis (dose escalation suspension): 12%
AESI aspartate aminotransferase increased (dose escalation tablet): 6%
AESI epistaxis (dose escalation tablet): 17%
Deaths on study (eleven deaths, all due to PD): 20%
AESI aspartate aminotransferase increased (expansion): 17%
AESI creatine phosphokinase increased (expansion): 17%
Adverse events of special interest (AESI) (expansion): 50%
TRAEs leading to cobimetinib withdrawal (expansion): 8%
TRAEs leading to cobimetinib withdrawal (overall, six patients): 11%
Patients with DLTs (six patients, dose escalation, cycle 1): 11%
Adverse events of special interest (AESI) (suspension dose escalation): 50%
TRAEs leading to cobimetinib withdrawal (suspension dose escalation): 15%
TRAEs leading to cobimetinib withdrawal (events) (suspension dose escalation, 1.0 mg/kg): grade 2 epitheliopathy/keratitis
TRAEs leading to cobimetinib withdrawal (events) (suspension dose escalation, 1.33 mg/kg): grade 4 chorioretinopathy; also recorded: grade 2 ECG QT prolonged; also recorded: grade 1 serous retinal detachment
Pediatric recommended Phase II dose (RP2D), suspension (suspension, Days 1–21 of 28-day cycle): 1.0 mg/kg
TRAEs leading to cobimetinib withdrawal (tablet dose escalation): 6%
TRAEs leading to cobimetinib withdrawal (events) (tablet dose escalation, 1.0 mg/kg): grade 2 retinal detachment
Pediatric recommended Phase II dose (RP2D), tablet (tablet, Days 1–21 of 28-day cycle): 0.8 mg/kg
